Measured values as given in ChEMBL document CHEMBL3797184, “Benzo[d]thiazol-2-yl(piperazin-1-yl)methanones as new anti-mycobacterial chemotypes: Design, synthesis, biological evaluation and 3D-QSAR studies” (Eur J Med Chem, 2016).
Converted amounts (≈) assume the structure as drawn.

Tests used:
[1] = tested on: Mycobacterium tuberculosis; assay: Antitubercular activity against Mycobacterium tuberculosis H37Rv ATCC 27294 after 28 days by two-fold serial dilution method; type: functional; conditions: for MIC: Mycobacterium tuberculosis, H37Rv ATCC 27294, 672 h
In short: (§1)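 NCCLS-recommended agar dilution run in triplicate against H37Rv ATCC 27294. Two-fold dilutions (50.0 to 0.4 µg/mL) in Middlebrook 7H11 agar with OADC. Inoculum came from fresh 7H11/OADC slants, adjusted to 1 mg/mL wet weight in 0.05% Tween 80 saline and diluted 10^-2 (~10^7 cfu/mL). 5 µL was spotted per tube, incubated at 37 °C and read at 28 days as MIC.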

[2] = Cytotoxicity against mouse RAW264.7 cells at 50 ug/ml after 72 hrs by MTT assay; type: cell-based; conditions: read-out: INH
[3] = Therapeutic index, ratio of cytotoxicity against mouse RAW264.7 cells to antitubercular activity against Mycobacterium tuberculosis H37Rv ATCC 27294; type: cell-based; conditions: read-out: TI
[4] = tested on: Mycobacterium tuberculosis; assay: Antitubercular activity against Mycobacterium tuberculosis; type: functional; in short: as §1
[5] = tested on: Mycobacterium tuberculosis; assay: Antitubercular activity against Mycobacterium tuberculosis clinical isolate by BACTEC 460 TB method; type: functional
[6] = tested on: Mycobacterium tuberculosis; assay: Antitubercular activity against Mycobacterium tuberculosis […] by microplate Alamar blue assay; type: functional

| Structure (SMILES) | -logMIC [1] | MIC [1] | cytotoxicity at 72 h, 50 ug/ml [2] | other results |
| --- | --- | --- | --- | --- |
| O=C(c1nc2ccccc2s1)N1CCN(c2ccccc2)CC1 | 5.32 | 4.82 µM (≈ 1.56 µg/mL) | 67.2% |  |
| CO[C@H]1/C=C/O[C@@]2(C)Oc3c(C)c(O)c4c(O)c(c(/C=N/N5CCN(C)CC5)c(O)c4c3C2=O)NC(=O)/C(C)=C\C=C\[C@H](C)[C@H](O)[C@@H](C)[C@@H](O)[C@@H](C)[C@H](OC(C)=O)[C@@H]1C [RIFAMPIN] |  | 0.24 µM (≈ 0.198 µg/mL) |  |  |
| COc1ccc(N2CCN(C(=O)c3nc4cc(C(F)(F)F)ccc4s3)CC2)cc1 | 5.13 | 7.42 µM (≈ 3.13 µg/mL) | 19.4% |  |
| COc1ccccc1N1CCN(C(=O)c2nc3cc(C(F)(F)F)ccc3s2)CC1 |  | 59.3 µM (≈ 25 µg/mL) |  |  |
| COc1ccc(N2CCN(C(=O)c3nc4ccccc4s3)CC2)cc1 | 4.45 | 35.4 µM (≈ 12.5 µg/mL) |  |  |
| O=C(c1nc2ccccc2s1)N1CCN(c2ccncc2)CC1 | 5.02 | 9.63 µM (≈ 3.12 µg/mL) | 62% |  |
| O=C(c1nc2cc(C(F)(F)F)ccc2s1)N1CCN(C(c2ccccc2)c2ccccc2)CC1 |  | 51.9 µM (≈ 25 µg/mL) |  |  |
| O=C(c1nc2cc(C(F)(F)F)ccc2s1)N1CCN(c2ccncc2)CC1 | 5.1 | 7.96 µM (≈ 3.12 µg/mL) | 17.5% |  |
| COc1ccccc1N1CCN(C(=O)c2nc3cc(Cl)ccc3s2)CC1 | 5.09 | 8.06 µM (≈ 3.13 µg/mL) | 63.4% |  |
| O=C(c1nc2cc(C(F)(F)F)ccc2s1)N1CCN(c2cnccn2)CC1 | 5.1 | 7.94 µM (≈ 3.12 µg/mL) | 28.1% |  |
| CC(=O)c1ccc(N2CCN(C(=O)c3nc4cc(Cl)ccc4s3)CC2)cc1 | 5.41 | 3.9 µM (≈ 1.56 µg/mL) | 30.8% |  |
| O=C(c1nc2cc(Cl)ccc2s1)N1CCCCC1 |  | 44.5 µM (≈ 12.5 µg/mL) |  |  |
| NNC(=O)c1ccncc1 [ISONIAZID] |  | 0.72 µM (≈ 0.0987 µg/mL) |  |  |
| COc1ccc(N2CCN(C(=O)c3nc4cc(Cl)ccc4s3)CC2)cc1 | 5.09 | 8.06 µM (≈ 3.13 µg/mL) | 42.8% |  |
| CC(=O)c1ccc(N2CCN(C(=O)c3nc4ccccc4s3)CC2)cc1 | 5.37 | 4.27 µM (≈ 1.56 µg/mL) | 62.3% |  |
| O=C(c1nc2cc(C(F)(F)F)ccc2s1)N1CCCCC1 |  | 39.8 µM (≈ 12.5 µg/mL) |  |  |
| O=C(c1nc2ccccc2s1)N1CCN(c2cnccn2)CC1 | 4.72 | 19.2 µM (≈ 6.25 µg/mL) | 65.3% |  |
| CN1CCN(C(=O)c2nc3ccccc3s2)CC1 | 4.92 | 12 µM (≈ 3.13 µg/mL) | 52.1% |  |
| O=C(c1nc2cc(C(F)(F)F)ccc2s1)N1CCSCC1 |  | 2.35 µM (≈ 0.781 µg/mL) | 18.1% | selectivity ratio [3]: > 60 |
| O=C(c1nc2ccccc2s1)N1CCN(C(c2ccccc2)c2ccccc2)CC1 | 5.72 | 1.89 µM (≈ 0.782 µg/mL) | 60.7% |  |
| O=C(c1nc2cc(Cl)ccc2s1)N1CCSCC1 |  | 20.9 µM (≈ 6.25 µg/mL) | 62.5% |  |
| O=C(c1nc2ccccc2s1)N1CCSCC1 |  | 94.6 µM (≈ 25 µg/mL) |  |  |
| O=C(c1nc2cc(Cl)ccc2s1)N1CCN(C(c2ccccc2)c2ccccc2)CC1 | 5.76 | 1.74 µM (≈ 0.78 µg/mL) | 52.9% |  |

| Structure (SMILES) | -logMIC [1] | MIC [1] | cytotoxicity at 72 h, 50 ug/ml [2] | other results |
| --- | --- | --- | --- | --- |
| CC(=O)c1ccc(N2CCN(C(=O)c3nc4cc(C(F)(F)F)ccc4s3)CC2)cc1 | 4.84 | 14.4 µM (≈ 6.25 µg/mL) | 30.6% |  |
| O=C(c1nc2cc(Cl)ccc2s1)N1CCOCC1 |  | 22.1 µM (≈ 6.25 µg/mL) | 26.1% |  |
| CN1CCN(C(=O)c2nc3cc(Cl)ccc3s2)CC1 |  | 84.5 µM (≈ 25 µg/mL) |  |  |
| CCOC(=O)c1nc2cc(C(F)(F)F)ccc2s1 |  | 22.7 µM (≈ 6.25 µg/mL) | 29.1% |  |
| COc1ccccc1N1CCN(C(=O)c2nc3ccccc3s2)CC1 | 5.05 | 8.84 µM (≈ 3.12 µg/mL) | 53.4% |  |
| CC(C)C(NC(=O)OCC1c2ccccc2-c2ccccc21)C(=O)O/N=C1\c2ccccc2-c2c1c(N1CCN(c3ccccn3)CC1)nc1ccc(Br)cc21 (stereo not drawn) |  |  |  | MIC [4]: 1.47 µg/mL (≈ 1.82 µM) |
| O=C(c1nc2cc(C(F)(F)F)ccc2s1)N1CCN(c2ccccc2)CC1 |  | 31.9 µM (≈ 12.5 µg/mL) |  |  |
| NC(=O)c1cnccn1 [PYRAZINAMIDE] |  | 50.8 µM (≈ 6.25 µg/mL) |  |  |
| Cc1c(CN2CCN(C)CC2)cc(-c2ccc(Cl)cc2)n1-c1ccc(Cl)cc1 |  |  |  | MIC [5]: 1.5 µg/mL (≈ 3.62 µM) |
| CN1CCN(C(=O)c2nc3cc(C(F)(F)F)ccc3s2)CC1 | 4.72 | 19 µM (≈ 6.25 µg/mL) | 12.6% |  |
| CCOC(=O)c1nc2cc(Cl)ccc2s1 |  | 12.9 µM (≈ 3.13 µg/mL) | 37.4% |  |
| CC(=O)N1CCN(C(=O)c2nc3ccccc3s2)CC1 | 5.27 | 5.39 µM (≈ 1.56 µg/mL) | 48.8% |  |
| O=C(c1nc2cc(Cl)ccc2s1)N1CCN(c2ccccc2)CC1 | 4.76 | 17.5 µM (≈ 6.25 µg/mL) | 41.2% |  |
| CC(=O)N1CCN(C(=O)c2nc3cc(C(F)(F)F)ccc3s2)CC1 | 5.36 | 4.37 µM (≈ 1.56 µg/mL) | 20.2% |  |
| O=C(c1nc2ccccc2s1)N1CCCCC1 |  | 101 µM (≈ 25 µg/mL) |  |  |
| O=C(c1nc2cc(Cl)ccc2s1)N1CCN(c2cnccn2)CC1 | 4.76 | 17.4 µM (≈ 6.25 µg/mL) | 54.9% |  |
| CC[C@@H](CO)NCCN[C@@H](CC)CO [ETHAMBUTOL] |  | 7.64 µM (≈ 1.56 µg/mL) |  |  |
| CC(=O)N1CCN(C(=O)c2nc3cc(Cl)ccc3s2)CC1 | 4.41 | 38.6 µM (≈ 12.5 µg/mL) |  |  |
| O=C(c1nc2cc(C(F)(F)F)ccc2s1)N1CCOCC1 |  | 2.47 µM (≈ 0.781 µg/mL) | 24.6% | selectivity ratio [3]: > 60 |
| O=C(c1nc2ccccc2s1)N1CCOCC1 |  | 6.28 µM (≈ 1.56 µg/mL) | 36.2% |  |
| CCOC(=O)c1nc2ccccc2s1 |  | 121 µM (≈ 25 µg/mL) |  |  |
| CN1CCN(/N=C\c2cc(C(F)(F)F)nc3c(C(F)(F)F)cccc23)CC1 |  |  |  | MIC [6]: 3.56 µg/mL (≈ 9.12 µM) |
| O=C(c1nc2cc(Cl)ccc2s1)N1CCN(c2ccncc2)CC1 | 4.46 | 34.8 µM (≈ 12.5 µg/mL) |  |  |
